Molecular target: T1, UDP-N-acetylmuramoylalanine-D-glutamyl-lysine-D-alanyl-D-alanine ligase (Streptococcus pneumoniae R6, UniProt Q8DNV6)
T1 sequence (Q8DNV6 whole entry): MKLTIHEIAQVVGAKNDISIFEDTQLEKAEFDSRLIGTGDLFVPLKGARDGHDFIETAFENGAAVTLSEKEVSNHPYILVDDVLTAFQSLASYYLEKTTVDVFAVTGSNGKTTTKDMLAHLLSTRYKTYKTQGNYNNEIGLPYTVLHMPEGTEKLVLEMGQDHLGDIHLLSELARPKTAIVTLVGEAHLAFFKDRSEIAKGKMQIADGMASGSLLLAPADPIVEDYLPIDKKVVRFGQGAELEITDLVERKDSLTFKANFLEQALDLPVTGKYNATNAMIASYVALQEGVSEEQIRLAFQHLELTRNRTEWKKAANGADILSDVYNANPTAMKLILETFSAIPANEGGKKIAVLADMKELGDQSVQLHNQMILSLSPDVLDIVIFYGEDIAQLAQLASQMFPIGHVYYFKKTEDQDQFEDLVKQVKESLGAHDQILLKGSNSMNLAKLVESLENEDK
Experiment: Antibacterial activity against UDP-MurNAc-pentapeptide synthetase from Streptococcus pneumoniae.
Summary of the method: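 Activity was read as radiolabeled free phosphate released. IC50 was read graphically from four-point concentration plots spanning it. Each point is the mean of at least two determinations, and each IC50 the mean of at least two independent plots.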

Compound | IC50 [µM]
CCN(CC)S(=O)(=O)c1ccc(Cl)c(C(=O)Nc2sc3c(c2CN)CCC3)c1 | > 100
N#Cc1c(NC(=O)c2cc(S(=O)(=O)N3CCOCC3)ccc2Cl)sc2c1CCCC2 | 1.7
CCN(CC)S(=O)(=O)c1ccc(Cl)c(CNc2sc3c(c2C#N)CCC3)c1 | > 100
N#Cc1c(NC(=O)c2cc(S(=O)(=O)N3CCOCC3)ccc2Cl)sc2c1CCC2 | 9
N#Cc1c(NC(=O)c2cc(S(=O)(=O)N3CCOCC3)c(Cl)cc2Cl)sc2c1CCCC2 | 1
CN(C)CCCNS(=O)(=O)c1ccc(Cl)c(C(=O)Nc2sc3c(c2C#N)CCC3)c1 | > 100
CCOC(=O)c1c(NC(=O)c2cc(S(=O)(=O)N(CC)CC)ccc2Cl)sc2c1CCC2 | > 100
N#Cc1c(NC(=O)c2cc(S(=O)(=O)N3CCOCC3)c(F)cc2Cl)sc2c1CCC2 | 6.4
CCN(CC)S(=O)(=O)c1ccc(Cl)c(C(=O)Nc2sc3c(c2C#N)CCC3)c1 | 8
N#Cc1c(NC(=O)c2cc(S(=O)(=O)N3CCOCC3)c(Cl)cc2Cl)sc2c1CCC(c1ccccc1)C2 (centres undefined) | 0.07
N#Cc1c(NC(=O)c2cc(S(=O)(=O)N3CCOCC3)c(NCCCO)cc2Cl)sc2c1CCC2 | > 100
CNc1cc(Cl)c(C(=O)Nc2sc3c(c2C#N)CCC3)cc1S(=O)(=O)N1CCOCC1 | 62
N#Cc1c(NC(=O)c2cc(S(=O)(=O)Nc3ccccc3)ccc2Cl)sc2c1CCC2 | 26
CN(C)CCCNc1ccc(S(=O)(=O)N2CCOCC2)cc1C(=O)Nc1sc2c(c1C#N)CCC2 | 74
CCN(CC)S(=O)(=O)c1ccc(Cl)c(C(=O)Nc2sc3c(c2C#N)CCCCC3)c1 | 3.4
CCN(CC)S(=O)(=O)c1ccc(Cl)c(C(=O)N(C)c2sc3c(c2C#N)CCC3)c1 | > 100
CCN(CC)S(=O)(=O)c1ccc(Cl)c(C(=O)Nc2sc3c(c2C#N)CCCC3)c1 | 1.4

Compound | IC50 [µM]
CC(COc1ccc(S(=O)(=O)N2CCOCC2)cc1C(=O)Nc1sc2c(c1C#N)CCC2)c1ccccc1 (centres undefined) | > 100
CCN(CC)S(=O)(=O)c1ccc(Cl)c(C(=O)Nc2sc3c(c2C(N)=O)CCC3)c1 | 66
CCN(CC)S(=O)(=O)c1ccc(Cl)c(C(=O)Nc2sc3c(c2CNC(C)=O)CCC3)c1 | > 100
CCOC(=O)C1CCc2c(sc(NC(=O)c3cc(S(=O)(=O)N(CC)CC)ccc3Cl)c2C#N)C1 (centres undefined) | 6
CCN(CC)S(=O)(=O)c1cc(C(=O)Nc2sc3c(c2C#N)CCC3)c(Cl)cc1Cl | 5.2
CNS(=O)(=O)c1ccc(Cl)c(C(=O)Nc2sc3c(c2C#N)CCC3)c1 | 15
CN(C)CCCNc1cc(Cl)c(C(=O)Nc2sc3c(c2C#N)CCC3)cc1S(=O)(=O)N1CCOCC1 | > 100
N#Cc1c(NC(=O)c2cc(S(=O)(=O)N3CCOCC3)c(Cl)cc2Cl)sc2c1CCC(c1ccc(O)cc1)C2 (centres undefined) | 0.022
CCN(CC)S(=O)(=O)c1ccc(Cl)c(C(=O)Nc2sc3c(c2C#N)CCC(c2ccc(O)cc2)C3)c1 (centres undefined) | 0.054
N#Cc1c(NC(=O)c2cc(S(=O)(=O)N3CCOCC3)ccc2Br)sc2c1CCC2 | 4.2
CCN(CC)S(=O)(=O)c1ccc(Cl)c(C(C)Nc2sc3c(c2C#N)CCC3)c1 (centres undefined) | > 100
CCOc1ccc(S(=O)(=O)N2CCOCC2)cc1C(=O)Nc1sc2c(c1C#N)CCC2 | > 100
CN(C)c1ccc(S(=O)(=O)N2CCOCC2)cc1C(=O)Nc1sc2c(c1C#N)CCC2 | > 100
N#Cc1c(NC(=O)c2cc(S(=O)(=O)N3CCOCC3)c(Cl)cc2Cl)sc2c1CCC2 | 0.3
N#Cc1c(NC(=O)c2cccc(S(=O)(=O)N3CCOCC3)c2)sc2c1CCC2 | > 100
N#Cc1c(NC(=O)c2cc(S(=O)(=O)N3CCOCC3)ccc2Cl)sc2c1CCCCC2 | 4.2
CCN(CC)S(=O)(=O)c1cc(C(=O)Nc2sc3c(c2C#N)CCC(c2ccc(O)cc2)C3)c(Cl)cc1Cl (centres undefined) | 0.067

Reference: ChEMBL document CHEMBL1148431, “Structure-activity relationships of novel potent MurF inhibitors” (Bioorg Med Chem Lett, 2004)
